Our source for the Ratio and EC50 values is ChEMBL document CHEMBL1122673, “Synthesis of a novel series of (aryloxy)propanolamines: new selective beta 2-blocking agents” (J Med Chem, 1984).

Assay [1] can be described thus: Compound was determined for heart rate with respect to propanol. It is filed as functional. A digest of the protocol:
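Urethane-anesthetized animals (1.25 g/kg ip). Carotid blood pressure was recorded, and heart rate was taken from pulse pressure. Three isoproterenol doses (10 µg/kg iv) set the control mean heart-rate rise and diastolic fall. Antagonist was given as four cumulative iv doses, with isoproterenol 10 min after each. The next dose followed return to baseline. Groups of ≥4 animals.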

The species named for assay [2] is Cavia porcellus. Nature of the assay: (§1) In vitro evaluation on guinea pig trachea. EC50 which is the molar concentration required to give 50% inhibition of the isoproterenol response (1x10E-6M) was determined. In kind it is functional, organism-based. A digest of the protocol: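 Isolated guinea pig tracheal spirals were held at 1.50 g initial tension (resting 0.4–0.6 g) in Tyrode at 37 °C, gassed with O2/CO2 95:5, and contracted with acetylcholine 3 × 10^-6 M. Antagonist was added 15 min before Ach. Isoproterenol 3 × 10^-8 to 3 × 10^-6 M was added at maximal contraction. EC50 came from four points, with ≥4 preparations per group.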

The species named for assay [3] is Cavia porcellus. Described as §1. In kind it is functional. The note with it: read-out: ED50 (the source's name). The gist of the method: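 Isolated guinea pig tracheal spirals were held at 1.50 g initial tension (resting 0.4–0.6 g) in Tyrode at 37 °C, gassed with O2/CO2 95:5, and contracted with acetylcholine 3 × 10^-6 M. Antagonist was added 15 min before Ach. Isoproterenol 3 × 10^-8 to 3 × 10^-6 M was added at maximal contraction.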

With `CC(C)NCC(O)COc1ccc2c(c1)[C@@H]1CCCCC[C@H]21` (some centres undefined), the Ratio in assay [1] is reported as 0.02. In addition, in the assay listed under Cavia porcellus [2], the EC50 amounted to 417 nM.
For the compound `CC(C)(C)NCC(O)COc1ccc2c(c1)[C@@H]1CCCCC[C@H]21` (some centres undefined), the EC50 in the assay listed under Cavia porcellus [3] was determined as 1380 nM.
Still for that read-out and setting: next, `CC(C)NCC(O)COc1cccc2c1[C@]1(O)CCCCC[C@H]21` (some centres undefined): 130 nM.
Still for that read-out and setting: the figure for `CC(C)(C)NCC(O)COc1cccc2c1[C@]1(O)CCCC[C@H]21` (some centres undefined) is 115 nM.
Consider `CC(C)(C)NCC(O)COc1cccc2c1[C@@H]1CCCCC[C@]21O` (some centres undefined), for which the EC50 in the assay filed under Cavia porcellus [3] amounted to 1.26 nM. Moreover, the Ratio in assay [1] is recorded as 0.42.
On the same counts, the results for `CC(C)NCC(O)COc1cccc2c1[C@@H]1CCCCC[C@]21O` (some centres undefined) are 1.3 nM and 0.8.
Consider `COc1ccc(CCNCC(O)COc2cccc3c2[C@@H]2CCCCC[C@]32O)cc1OC` (some centres undefined), for which the EC50 in the assay listed under Cavia porcellus [3] was found to be 260 nM. For the same compound, the Ratio in assay [1] turned out to be 0.68.
Regarding `CC(C)(C)NCC(O)COc1cccc2c1[C@@H]1CCCCC[C@H]21` (some centres undefined), the Ratio in assay [1] amounted to 0.57. The EC50 in the assay listed under Cavia porcellus [2] came out at 45.7 nM.
Turning to `CC(C)(C)NCC(O)COc1cccc2c1[C@]1(O)CCCCC[C@H]21` (some centres undefined), the EC50 in the assay listed under Cavia porcellus [3] was found to be 5.49 nM. For the same compound, the Ratio in assay [1] was found to be 0.08.
`COc1ccc(CCNCC(O)COc2cccc3c2[C@@H]2CCCCC[C@H]32)cc1OC` (some centres undefined) returned an EC50 in the assay listed under Cavia porcellus [2] of 1100 nM.
Same read-out and setting: the figure for `CC(C)NCC(O)COc1cccc2c1[C@@H]1CCCC[C@H]21` (some centres undefined) is 70 nM.
For `CCCC(=O)Nc1ccc(OCC(O)CNC(C)C)c2c1[C@H]1CCCCC[C@@H]21` (some centres undefined), the EC50 in the assay filed under Cavia porcellus [3] amounted to 341 nM.
As to `CC(C)NCC(O)COc1cccc2c1[C@@H]1CCCCC[C@H]21` (some centres undefined), the Ratio in assay [1] is given as 0.46. Moreover, the EC50 in the assay listed under Cavia porcellus [2] was determined as 2 nM.
Consider `CC(C)NCC(O)COc1ccc2ccccc2c1` (centres undefined), for which the EC50 in the assay filed under Cavia porcellus [3] was 55 nM.
Same read-out and setting: the figure for `COc1ccc(CCNCC(O)COc2cccc3c2[C@]2(O)CCCCC[C@H]32)cc1OC` (some centres undefined) is 7010 nM.
Regarding `CC(C)NCC(O)COc1ccc2c(c1)[C@@H]1CCCC[C@H]21` (some centres undefined), in the assay listed under Cavia porcellus [2], the EC50 came out at 502 nM.
On the same count and under the same terms, next, `CC(C)(C)NCC(O)COc1ccc2c(c1)[C@@H]1CCCC[C@H]21` (some centres undefined): 201 nM.
